High-throughput results (PubChem)
Shown are actives, neighbours in structure and some others; about 2.3% of the full set was active somewhere.
PRMT1 inh = blocks human protein arginine methyltransferase 1. inhibition, % at 2.79 µM. hit rate 1.3% among 370,000. Q99873. recombinant PRMT1, activity-based probe fluorescence polarization;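 active means inhibition above about 21% made by adding two undisclosed values, limit read from the data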
Target sequence (Q99873 whole entry, looked up): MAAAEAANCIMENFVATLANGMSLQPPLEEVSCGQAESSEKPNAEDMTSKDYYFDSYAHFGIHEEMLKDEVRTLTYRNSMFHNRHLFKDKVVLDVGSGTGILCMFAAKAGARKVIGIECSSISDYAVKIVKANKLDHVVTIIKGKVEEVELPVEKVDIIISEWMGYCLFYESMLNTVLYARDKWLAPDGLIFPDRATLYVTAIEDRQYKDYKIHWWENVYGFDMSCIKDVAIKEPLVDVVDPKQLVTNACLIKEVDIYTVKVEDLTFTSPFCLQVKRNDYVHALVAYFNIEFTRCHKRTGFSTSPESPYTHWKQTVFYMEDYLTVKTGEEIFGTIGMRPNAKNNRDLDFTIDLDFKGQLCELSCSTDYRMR
Fam108B inh = Fam108B inhibition, counter-screen for RBBP9 inhibitors; recombinant Fam108B, FP-Rh probe fluorescence polarization; inhibition, % at 9.51 µM; hit rate 0.33% among 300,000;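 active means inhibition above the screen mean inhibition plus 3 SD, computed separately per campaign, cut at about 18% in these data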;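 further: inhibitors lower polarization as less probe binds the enzyme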
GSTO1 counter = blocks human GSTO1 in RBBP9 counter-screen; recombinant GSTO1, activity-based probe fluorescence polarization; inhibition, % at 5.96 µM; hit rate 1.1% among 300,000; P78417;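 active means inhibition above the campaign mean inhibition plus 3 SD, cut at about 35% in these data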
RBBP9 inh = blocks human serine hydrolase RBBP9. O75884. recombinant RBBP9, FP-Rh probe fluorescence polarization. inhibition, % at 7.94 µM. hit rate 0.2% among 220,000. AID 1515;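 active means inhibition above the campaign mean of all tested compounds plus 3 SD, cut at about 14% in these data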
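Test system: recombinant human RBBP9; Timing: 30 min then 45 min, 25 °C; Detection: fluorescence polarization; Control set: RBBP9 with DMSO as uninhibited control, no-protein wells as full inhibition; Compound dosing: one concentration, 7.94 µM nominal, 0.794% DMSO; Probe or stimulus: FP-Rh activity-based probe, 375 nM before mixing.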
PME-1 inh = blocks human protein phosphatase methylesterase 1 | hit rate 0.53% among 320,000 | recombinant PME-1, FP-Rh probe fluorescence polarization | inhibition, % at 5.9 µM | AID 2130;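 active means inhibition above the campaign mean of all compounds plus 3 SD, cut at about 26% in these data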;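 further: competitive labeling of PME-1 active site by serine hydrolase directed probe; inhibitors block probe labeling so polarization falls and inhibition rises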
PAD4 FP inh = blocks human protein arginine deiminase 4 | Q9UM07 | recombinant PAD4, RCA probe fluorescence polarization | inhibition, % at 6.36 µM | hit rate 0.41% among 330,000 | AID 485272;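 active means percent inhibition above a cutoff equal to the mean of all tested compounds plus 3 SD, cut at about 15% in these data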
GSTO1 inh conf = confirmation of human GSTO1 inhibitors; shares compounds with GSTO1 counter; recombinant GSTO1, probe fluorescence polarization; inhibition, % at 5.96 µM; hit rate 54% among 2,400; AID 2176;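 active means inhibition above the primary screen's cutoff, its mean inhibition plus 3 SD, cut at about 35% in these data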;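 further: loss of polarization as inhibitors block binding of rhodamine sulfonate ester activity probe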
Each line names hits and unclear results; the compound was inactive in the other large screens (follow-up assays come after a bar, where shown); ! = not active in a repeat.

CC(C)(Oc1ccc(Cl)cc1)C(=O)NCC(c1cccs1)N1CCOCC1 (centres undefined)	none (no result: RBBP9 inh)
COc1ccccc1NC(=O)NCCCl	none
Cc1ccccc1NS(=O)(=O)c1cc(C(=O)Nc2cccnc2)ccc1C	none (no result: RBBP9 inh)
O=C1CCC/C(=N/Nc2ccc(Cl)cc2)C1	GSTO1 counter 40 | GSTO1 inh conf inactive
NS(=O)(=O)c1ccc2nc(NC(=O)c3ccc4c(c3)OCCO4)sc2c1	GSTO1 counter 42.2 (no result: RBBP9 inh) | GSTO1 inh conf inactive
COc1ccc(S[C@]2(C(=O)N3CCN(C(C)=O)CC3)CC(=O)N(C(=O)CCc3ccccc3)[C@@H]2c2ccc(OC)cc2)cc1	none (no result: Fam108B inh, GSTO1 counter, RBBP9 inh, PME-1 inh, PAD4 FP inh)
O=C(COC(=O)c1ccc(Cl)nc1)Nc1ccccc1OC(F)F	none
CN(C)c1ccc(O)c2c1CC1CC3C(N(C)C)C(=O)C(C(N)=O)=C(O)[C@@]3(O)C(=O)C1=C2O (some centres undefined)	GSTO1 counter 48 (no result: RBBP9 inh) | GSTO1 inh conf inactive
CCCCOC(=O)Nc1nnc(CC)s1	none
CC(=O)c1c(C)nc(-c2ccc(Cl)cc2)nc1N=CN(C)C	GSTO1 counter 38.2 | GSTO1 inh conf inactive
O=C(NC1CCCC1)c1ccc2nc(-c3ccco3)c(-c3ccco3)nc2c1	GSTO1 counter 63.0 (no result: PRMT1 inh) | GSTO1 inh conf 37.9
CC(C)=NNC(=O)c1c(O)c2ccccc2[nH]c1=O	GSTO1 counter 42.0 | GSTO1 inh conf inactive
Cc1cccc(C)c1-n1nnnc1C(c1ccccc1)N1CCN(C/C=C/c2ccccc2)CC1 (centres undefined)	none (no result: Fam108B inh, GSTO1 counter, RBBP9 inh, PME-1 inh, PAD4 FP inh)
Cc1cc(NC(=O)c2ccc(Cn3nc(C)c(Br)c3C)o2)no1	none
CC1=NN2C(=N)/C(=C\c3ccc(SCc4ccccc4)o3)C(=O)N=C2S1	none
Cc1cc(=O)[nH]c(N=N/C(=N/Nc2ccc(O)cc2)c2ccccc2)n1	GSTO1 counter 52 | GSTO1 inh conf inactive
COC(=O)CCCC1=CC2=C(c3ccccc3)C(=O)C(C)(OC(=O)C3CCCC3)C(=O)C2=CN1Cc1ccco1 (centres undefined)	none (no result: RBBP9 inh)
C=C(C)c1cccc(C(C)(C)NC(=O)Nc2ncccn2)c1	GSTO1 counter 39 | GSTO1 inh conf inactive
CCNC(=O)N(CC)C[C@H]1N[C@@](C)(C(=O)OC)[C@H]2C(=O)N(C)C(=O)[C@@H]12	none (no result: Fam108B inh, GSTO1 counter, RBBP9 inh, PME-1 inh)
Cc1cc(C(=O)CCl)c(C)n1CCc1ccccc1	GSTO1 counter 79 | GSTO1 inh conf 97
COc1cc(N)c2ncccc2c1OC	none (no result: Fam108B inh, GSTO1 counter, RBBP9 inh, PME-1 inh, PAD4 FP inh)
Cc1ccc(C)c(-n2c(-c3ccncc3)n[nH]c2=S)c1	none
COCCn1cnnc1SCC(=O)c1ccc(S(=O)(=O)N2CCCC2)cc1	GSTO1 counter 61 | GSTO1 inh conf 61
Cc1nc([N+](=O)[O-])cn1Cc1cccc([N+](=O)[O-])c1	none
COc1ccc(OC)c(S(=O)(=O)Nc2cccc3c(O)cccc23)c1	none (no result: RBBP9 inh)
C[n+]1cccc2c(Br)ccc([O-])c21	GSTO1 counter 41 | GSTO1 inh conf inactive
CCCOc1ccc(C2C(C(=O)c3cc4ccccc4o3)=C(O)C(=O)N2c2cc(C)on2)cc1 (centres undefined)	none (no result: RBBP9 inh)
CCc1cccc2c(C(=O)COC(=O)c3ccc([N+](=O)[O-])s3)c[nH]c12	GSTO1 counter 53, PME-1 inh 29 | GSTO1 inh conf inactive
NC(=O)c1cc(N)ccc1N1CCCC1	GSTO1 counter 51.5 | GSTO1 inh conf inactive
CCCC[n+]1ccn(C2=C([O-])c3ccccc3C(=O)/C2=N\S(=O)(=O)c2ccc(Br)cc2)c1	GSTO1 counter 78 | GSTO1 inh conf 74
CCCc1ccc(C(=O)N2CCN(c3ccccc3OCC)CC2)cc1	GSTO1 counter 46 | GSTO1 inh conf inactive
Cn1c(-c2cc3c(C(F)(F)F)nn(C)c3s2)n[nH]c1=S	none
CC(C)C1=CC2=CCC3C(C)(C(=O)O)CCCC3(C)C2CC1 (centres undefined) (tested in a mixture with another compound)	GSTO1 counter 38.8 (no result: PRMT1 inh, RBBP9 inh) | GSTO1 inh conf inactive
COCc1[nH]nc2c1C(c1ccc(Br)cc1)N(c1ccc(OC)cc1)C2=O (centres undefined)	none (no result: Fam108B inh, GSTO1 counter, RBBP9 inh, PME-1 inh, PAD4 FP inh)
Cc1ccc(-c2noc(CSc3nnc(-c4ccncc4)n3-c3ccc(C)cc3)n2)cc1	none
Cc1ccccc1S(=O)(=O)NC(=O)C1(C)CCN1C(=O)c1c(C)noc1C (centres undefined)	none (no result: Fam108B inh, GSTO1 counter, RBBP9 inh, PME-1 inh, PAD4 FP inh)
Cc1cc[n+](-c2nc3ccccc3nc2[N-]S(=O)(=O)c2ccccc2)cc1	none
CSC1=C(C#N)C(CC(C)C)C(C(C)=O)=C(C)N1 (centres undefined)	none
